In ChEMBL document CHEMBL1139476, “Radioiodinated flavones for in vivo imaging of beta-amyloid plaques in the brain” (J Med Chem, 2005):

Columns and labels:
Blood [1] = assay: Biodistribution in ddY mouse blood at 2 uCi, iv after 2 mins; assay type: ADME, organism-based; conditions: in vivo
In short: (§1)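 Normal mice given the 125I-labelled flavone intravenously; killed at each time point postinjection, organs removed, weighed and counted in a γ counter. Radioactivity expressed as % injected dose per gram tissue; mean (SD) of three to five animals per interval.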

Liver [2] = assay: Biodistribution in ddY mouse liver at 2 uCi, iv after 60 mins; assay type: ADME, organism-based; conditions: in vivo, 1 h; in short: as §1
Kidney [3] = assay: Biodistribution in ddY mouse kidney at 2 uCi, iv after 10 mins; assay type: ADME, organism-based; conditions: in vivo; in short: as §1
Liver [4] = assay: Biodistribution in ddY mouse liver at 2 uCi, iv after 2 mins; assay type: ADME, organism-based; conditions: in vivo; in short: as §1
Heart [5] = assay: Biodistribution in ddY mouse heart at 2 uCi, iv after 2 mins; assay type: ADME, organism-based; conditions: in vivo; in short: as §1
Spleen [6] = assay: Biodistribution in ddY mouse spleen at 2 uCi, iv after 10 mins; assay type: ADME, organism-based; conditions: in vivo; in short: as §1
Spleen [7] = assay: Biodistribution in ddY mouse spleen at 2 uCi, iv after 30 mins; assay type: ADME, organism-based; conditions: in vivo, 0.5 h; in short: as §1
Kidney [8] = assay: Biodistribution in ddY mouse kidney at 2 uCi, iv after 30 mins; assay type: ADME, organism-based; conditions: in vivo, 0.5 h; in short: as §1
Spleen [9] = assay: Biodistribution in ddY mouse spleen at 2 uCi, iv after 2 mins; assay type: ADME, organism-based; conditions: in vivo; in short: as §1
Blood [10] = assay: Biodistribution in ddY mouse blood at 2 uCi, iv after 30 mins; assay type: ADME, organism-based; conditions: in vivo, 0.5 h; in short: as §1
Brain [11] = assay: Biodistribution in ddY mouse brain at 2 uCi, iv after 60 mins; assay type: ADME, organism-based; conditions: in vivo, 1 h; in short: as §1
Heart [12] = assay: Biodistribution in ddY mouse heart at 2 uCi, iv after 60 mins; assay type: ADME, organism-based; conditions: in vivo, 1 h; in short: as §1
Brain [13] = assay: Biodistribution in ddY mouse brain at 2 uCi, iv after 10 mins; assay type: ADME, organism-based; conditions: in vivo; in short: as §1
Kidney [14] = assay: Biodistribution in ddY mouse kidney at 2 uCi, iv after 60 mins; assay type: ADME, organism-based; conditions: in vivo, 1 h; in short: as §1
Heart [15] = assay: Biodistribution in ddY mouse heart at 2 uCi, iv after 10 mins; assay type: ADME, organism-based; conditions: in vivo; in short: as §1
Intestine [16] = assay: Biodistribution in ddY mouse intestine at 2 uCi, iv after 60 mins; assay type: ADME, organism-based; conditions: in vivo, 1 h; in short: as §1
Stomach [17] = assay: Biodistribution per organ in ddY mouse stomach at 2 uCi, iv after 2 mins; assay type: ADME, organism-based; conditions: in vivo
In short: (§2)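 Normal mice injected intravenously with the 125I-labelled flavone; killed at each time point, stomach removed and counted in a γ counter. Value given as % injected dose per whole organ; mean (SD) of three to five animals per interval.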

Heart [18] = assay: Biodistribution in ddY mouse heart at 2 uCi, iv after 30 mins; assay type: ADME, organism-based; conditions: in vivo, 0.5 h; in short: as §1
Stomach [19] = assay: Biodistribution per organ in ddY mouse stomach at 2 uCi, iv after 60 mins; assay type: ADME, organism-based; conditions: in vivo, 1 h; in short: as §2
Blood [20] = assay: Biodistribution in ddY mouse blood at 2 uCi, iv after 10 mins; assay type: ADME, organism-based; conditions: in vivo; in short: as §1
Stomach [21] = assay: Biodistribution per organ in ddY mouse stomach at 2 uCi, iv after 30 mins; assay type: ADME, organism-based; conditions: in vivo, 0.5 h; in short: as §2
Brain [22] = assay: Biodistribution in ddY mouse brain at 2 uCi, iv after 30 mins; assay type: ADME, organism-based; conditions: in vivo, 0.5 h; in short: as §1
Blood [23] = assay: Biodistribution in ddY mouse blood at 2 uCi, iv after 60 mins; assay type: ADME, organism-based; conditions: in vivo, 1 h; in short: as §1
Intestine [24] = assay: Biodistribution in ddY mouse intestine at 2 uCi, iv after 30 mins; assay type: ADME, organism-based; conditions: in vivo, 0.5 h; in short: as §1
Kidney [25] = assay: Biodistribution in ddY mouse kidney at 2 uCi, iv after 2 mins; assay type: ADME, organism-based; conditions: in vivo; in short: as §1
Liver [26] = assay: Biodistribution in ddY mouse liver at 2 uCi, iv after 30 mins; assay type: ADME, organism-based; conditions: in vivo, 0.5 h; in short: as §1
Intestine [27] = assay: Biodistribution in ddY mouse intestine at 2 uCi, iv after 2 mins; assay type: ADME, organism-based; conditions: in vivo; in short: as §1
Spleen [28] = assay: Biodistribution in ddY mouse spleen at 2 uCi, iv after 60 mins; assay type: ADME, organism-based; conditions: in vivo, 1 h; in short: as §1
Stomach [29] = assay: Biodistribution per organ in ddY mouse stomach at 2 uCi, iv after 10 mins; assay type: ADME, organism-based; conditions: in vivo; in short: as §2
Brain [30] = assay: Biodistribution in ddY mouse brain at 2 uCi, iv after 2 mins; assay type: ADME, organism-based; conditions: in vivo; in short: as §1
[31] = Partition coefficient, log P at pH 7.4; assay type: physicochemical; conditions: octanol/water
In short: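 Radioiodinated tracer shaken 3 min at room temperature in 1-octanol and 0.1 M phosphate buffer pH 7.4, centrifuged 5 min. Equal aliquots of each layer counted; ratio of octanol to buffer counts, with octanol layer repartitioned until values were consistent. Triplicate, repeated three times; mean (SD) of three experiments.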

Liver [32] = assay: Biodistribution in ddY mouse liver at 2 uCi, iv after 10 mins; assay type: ADME, organism-based; conditions: in vivo; in short: as §1
Intestine [33] = assay: Biodistribution in ddY mouse intestine at 2 uCi, iv after 10 mins; assay type: ADME, organism-based; conditions: in vivo; in short: as §1
[34] = biological target: T1, Amyloid-beta precursor protein (Homo sapiens, UniProt P05067); assay: Displacement of [125I]6-iodo-4'-dimethyaminofl avone from beta amyloid (1-40) protein aggregates
T1 sequence (P05067 whole entry): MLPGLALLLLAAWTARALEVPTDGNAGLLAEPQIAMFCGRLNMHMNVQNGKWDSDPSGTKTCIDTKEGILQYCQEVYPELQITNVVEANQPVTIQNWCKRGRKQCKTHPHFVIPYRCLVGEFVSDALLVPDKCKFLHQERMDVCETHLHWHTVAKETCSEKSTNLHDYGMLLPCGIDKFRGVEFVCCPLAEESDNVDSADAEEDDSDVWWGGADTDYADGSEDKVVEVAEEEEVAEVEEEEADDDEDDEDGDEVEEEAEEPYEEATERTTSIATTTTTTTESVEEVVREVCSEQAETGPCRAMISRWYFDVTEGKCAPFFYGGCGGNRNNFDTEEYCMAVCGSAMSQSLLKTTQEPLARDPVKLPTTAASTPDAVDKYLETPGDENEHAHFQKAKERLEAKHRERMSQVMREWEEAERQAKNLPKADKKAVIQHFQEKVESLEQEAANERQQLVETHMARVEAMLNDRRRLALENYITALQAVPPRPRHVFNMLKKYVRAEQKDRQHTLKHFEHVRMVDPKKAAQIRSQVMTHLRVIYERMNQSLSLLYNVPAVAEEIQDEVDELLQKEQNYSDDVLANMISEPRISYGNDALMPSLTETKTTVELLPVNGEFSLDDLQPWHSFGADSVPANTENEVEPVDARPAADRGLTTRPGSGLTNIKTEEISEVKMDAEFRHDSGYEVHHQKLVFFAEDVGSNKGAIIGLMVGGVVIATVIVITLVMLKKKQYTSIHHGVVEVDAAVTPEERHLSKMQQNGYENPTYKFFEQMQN

[35] = biological target: T1, Amyloid-beta precursor protein; assay: Displacement of [125I]6-iodo-4'-dimethyaminofl avone from beta amyloid (1-42) protein aggregates

CNc1ccc(-c2cc(=O)c3cc([125I])ccc3o2)cc1
Drug uptake (Blood [1]): 1.89 % ID/g
Drug uptake (Liver [2]): 15.14 % ID/g
Drug uptake (Kidney [3]): 5.21 % ID/g
Drug uptake (Liver [4]): 16.28 % ID/g
Drug uptake (Heart [5]): 4.87 % ID/g
Drug uptake (Spleen [6]): 2.31 % ID/g
Drug uptake (Spleen [7]): 1.76 % ID/g
Drug uptake (Kidney [8]): 3.85 % ID/g
Drug uptake (Spleen [9]): 2.57 % ID/g
Drug uptake (Blood [10]): 1.34 % ID/g
Drug uptake (Brain [11]): 1.19 % ID/g
Drug uptake (Heart [12]): 1.28 % ID/g
Drug uptake (Brain [13]): 3.68 % ID/g
Drug uptake (Kidney [14]): 3.05 % ID/g
Drug uptake (Heart [15]): 2.66 % ID/g
Drug uptake (Intestine [16]): 21.48 % ID/g
Drug uptake (Stomach [17]): 0.78 % ID/organ
Drug uptake (Heart [18]): 1.67 % ID/g
Drug uptake (Stomach [19]): 1.8 % ID/organ
Drug uptake (Blood [20]): 1.39 % ID/g
Drug uptake (Stomach [21]): 1.44 % ID/organ
Drug uptake (Brain [22]): 1.84 % ID/g
Drug uptake (Blood [23]): 1.5 % ID/g
Drug uptake (Intestine [24]): 12.84 % ID/g
Drug uptake (Kidney [25]): 8.13 % ID/g
Drug uptake (Liver [26]): 18.61 % ID/g
Drug uptake (Intestine [27]): 3.1 % ID/g
Drug uptake (Spleen [28]): 1.52 % ID/g
Drug uptake (Stomach [29]): 0.87 % ID/organ
Drug uptake (Brain [30]): 4.12 % ID/g
logD [31]: 2.15
Drug uptake (Liver [32]): 25.28 % ID/g
Drug uptake (Intestine [33]): 7.91 % ID/g

COc1ccc(-c2cc(=O)c3cc([125I])ccc3o2)cc1
Drug uptake (Blood [1]): 1.87 % ID/g
Drug uptake (Liver [2]): 1.88 % ID/g
Drug uptake (Kidney [3]): 6.3 % ID/g
Drug uptake (Liver [4]): 8.96 % ID/g
Drug uptake (Heart [5]): 4.98 % ID/g
Drug uptake (Spleen [6]): 1.38 % ID/g
Drug uptake (Spleen [7]): 0.55 % ID/g
Drug uptake (Kidney [8]): 4.51 % ID/g
Drug uptake (Spleen [9]): 2.7 % ID/g
Drug uptake (Blood [10]): 0.4 % ID/g
Drug uptake (Brain [11]): 0.17 % ID/g
Drug uptake (Heart [12]): 0.47 % ID/g
Drug uptake (Brain [13]): 2.36 % ID/g
Drug uptake (Kidney [14]): 1.46 % ID/g
Drug uptake (Heart [15]): 2.25 % ID/g
Drug uptake (Intestine [16]): 30.05 % ID/g
Drug uptake (Stomach [17]): 0.68 % ID/organ
Drug uptake (Heart [18]): 0.84 % ID/g
Drug uptake (Stomach [19]): 0.31 % ID/organ
Drug uptake (Blood [20]): 1.19 % ID/g
Drug uptake (Stomach [21]): 0.55 % ID/organ
Drug uptake (Brain [22]): 0.51 % ID/g
Drug uptake (Blood [23]): 0.23 % ID/g
Drug uptake (Intestine [24]): 22.51 % ID/g
Drug uptake (Kidney [25]): 7.99 % ID/g
Drug uptake (Liver [26]): 3.75 % ID/g
Drug uptake (Intestine [27]): 3.52 % ID/g
Drug uptake (Spleen [28]): 3.67 % ID/g
Drug uptake (Stomach [29]): 0.45 % ID/organ
Drug uptake (Brain [30]): 4 % ID/g
logD [31]: 2.41
Drug uptake (Liver [32]): 9.01 % ID/g
Drug uptake (Intestine [33]): 14.39 % ID/g

O=c1cc(-c2ccc(O)cc2)oc2ccc([125I])cc12
Drug uptake (Blood [1]): 2.77 % ID/g
Drug uptake (Liver [2]): 4.78 % ID/g
Drug uptake (Kidney [3]): 15.11 % ID/g
Drug uptake (Liver [4]): 9.77 % ID/g
Drug uptake (Heart [5]): 5.51 % ID/g
Drug uptake (Spleen [6]): 1.55 % ID/g
Drug uptake (Spleen [7]): 0.56 % ID/g
Drug uptake (Kidney [8]): 6.45 % ID/g
Drug uptake (Spleen [9]): 3.92 % ID/g
Drug uptake (Blood [10]): 0.66 % ID/g
Drug uptake (Brain [11]): 0.08 % ID/g
Drug uptake (Heart [12]): 0.12 % ID/g
Drug uptake (Brain [13]): 1.9 % ID/g
Drug uptake (Kidney [14]): 1.66 % ID/g
Drug uptake (Heart [15]): 1.6 % ID/g
Drug uptake (Intestine [16]): 27.28 % ID/g
Drug uptake (Stomach [17]): 0.89 % ID/organ
Drug uptake (Heart [18]): 0.53 % ID/g
Drug uptake (Stomach [19]): 0.81 % ID/organ
Drug uptake (Blood [20]): 1.58 % ID/g
Drug uptake (Stomach [21]): 1.56 % ID/organ
Drug uptake (Brain [22]): 0.52 % ID/g
Drug uptake (Blood [23]): 0.2 % ID/g
Drug uptake (Intestine [24]): 22.01 % ID/g
Drug uptake (Kidney [25]): 14.79 % ID/g
Drug uptake (Liver [26]): 6.8 % ID/g
Drug uptake (Intestine [27]): 3.12 % ID/g
Drug uptake (Spleen [28]): 0.17 % ID/g
Drug uptake (Stomach [29]): 0.59 % ID/organ
Drug uptake (Brain [30]): 3.31 % ID/g
logD [31]: 1.92
Drug uptake (Liver [32]): 8.24 % ID/g
Drug uptake (Intestine [33]): 11.26 % ID/g

CN(C)c1ccc(-c2cc(=O)c3cc([125I])ccc3o2)cc1
Drug uptake (Blood [1]): 1.87 % ID/g
Drug uptake (Liver [2]): 12.4 % ID/g
Drug uptake (Kidney [3]): 4.31 % ID/g
Drug uptake (Liver [4]): 15.41 % ID/g
Drug uptake (Heart [5]): 5.63 % ID/g
Drug uptake (Spleen [6]): 1.92 % ID/g
Drug uptake (Spleen [7]): 1.58 % ID/g
Drug uptake (Kidney [8]): 3.4 % ID/g
Drug uptake (Spleen [9]): 2.72 % ID/g
Drug uptake (Blood [10]): 1.2 % ID/g
Drug uptake (Brain [11]): 0.99 % ID/g
Drug uptake (Heart [12]): 1.07 % ID/g
Drug uptake (Brain [13]): 3.61 % ID/g
Drug uptake (Kidney [14]): 2.32 % ID/g
Drug uptake (Heart [15]): 2.47 % ID/g
Drug uptake (Intestine [16]): 18.64 % ID/g
Drug uptake (Stomach [17]): 0.73 % ID/organ
Drug uptake (Heart [18]): 1.69 % ID/g
Drug uptake (Stomach [19]): 1.06 % ID/organ
Drug uptake (Blood [20]): 1.07 % ID/g
Drug uptake (Stomach [21]): 1.17 % ID/organ
Drug uptake (Brain [22]): 1.89 % ID/g
Drug uptake (Blood [23]): 1.15 % ID/g
Drug uptake (Intestine [24]): 12.97 % ID/g
Drug uptake (Kidney [25]): 8.33 % ID/g
Drug uptake (Liver [26]): 15.71 % ID/g
Drug uptake (Intestine [27]): 2.24 % ID/g
Drug uptake (Spleen [28]): 1.18 % ID/g
Drug uptake (Stomach [29]): 0.63 % ID/organ
Drug uptake (Brain [30]): 3.22 % ID/g
logD [31]: 2.69
Drug uptake (Liver [32]): 21.85 % ID/g
Drug uptake (Intestine [33]): 6.56 % ID/g

Nc1c(/N=N/c2ccc(-c3ccc(/N=N/c4cc(S(=O)(=O)O)c5ccccc5c4N)cc3)cc2)cc(S(=O)(=O)O)c2ccccc12 [CONGO RED]
Ki [34]: > 1000 nM
Ki [35]: > 1000 nM
